Screens: PubChem, several laboratories
Runt-SMMHC FRET = inhibitors of RUNX1 Runt–CBFb-SMMHC binding, primary screen, biochemical, FRET, Cerulean-Runt, Venus-CBFb-SMMHC, uHTS. Runt-related transcription factor 1 (Homo sapiens) + Core-binding factor subunit beta …. Cerulean-Runt/Venus-CBFb-SMMHC FRET ratio 530/480, 1 h. inhibition, % at 20 µM. 0.74% of 220,000 active. AID 1434, 2008;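 active means mean inhibition across duplicate retests at 20 µM reaching about 50%, limit read from the data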;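 further: 0% = DMSO wells and 100% = wells with excess untagged CBFb-SMMHC; inhibitors lower the FRET ratio by blocking Runt binding to CBFb-SMMHC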
Hck-Nef inh = inhibitors of Nef-activated human Hck kinase, primary screen, biochemical, Z-Lyte FRET, 384-well, Hck-YEEI; Recombinant Hck-YEEI plus Nef, Z-Lyte FRET kinase assay; inhibition, % at 20 µM; AID 463187, 2010; 0.68% of 220,000 active;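 active means Hck-Nef kinase inhibition above about 50%, limit read from the data; inactive means inhibition below that limit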;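 further: 0% = DMSO with Hck plus Nef and 100% = Hck alone without Nef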
Runt-CBFb FRET = inhibitors of RUNX1 Runt–CBFb binding, primary screen, biochemical, FRET, Cerulean-Runt, Venus-CBFb, uHTS; Runt-related transcription factor 1 (Homo sapiens) + Core-binding factor subunit beta …; Cerulean-Runt/Venus-CBFb FRET ratio 530/480, 1 h; inhibition, % at 20 µM; 0.46% of 220,000 active; AID 1496, 2009;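 active means inhibition over about 50% at 20 µM in the single-dose screen, limit read from the data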;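 further: 0% = DMSO wells and 100% = excess unlabeled CBFb competitor control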
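test system = Cerulean-Runt domain fusion protein, energy donor | probe or stimulus = Venus-CBFb binding partner, 100 nM | incubation = two 1 h room-temperature incubations shielded from light | detection = fluorescence energy transfer, 422 nm excitation, 530/480 nm emission | measure = loss of energy transfer signal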
RanGTP-Imp inh = inhibitors of RanGTP-importin-beta interaction, primary screen, biochemical, FRET, CFP-Ran, YFP-importin-beta, homogeneous; inhibition, % (concentration not given with the values); 1.1% of 300,000 active; cell-free CFP-Ran/YFP-importin-beta FRET ratio;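 active means more than half of the replicate wells show a fall in the fluorescence ratio signal beyond about 16%, limit read from the data, passing the limit was not always enough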;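 further: 0% = DMSO wells and 100% = Ran loaded with GDP instead of GTP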
TbHK1 inh = Trypanosoma brucei hexokinase 1 inhibitors, primary screen, biochemical, G6PDH-coupled NADH absorbance, MLSCN library; hexokinase 1 [Trypanosoma brucei]; recombinant TbHK1, G6PDH-coupled NADH A340; inhibition, % at 10 µM; 0.11% of 220,000 active;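 active means inhibition of 50% or more in the single-dose primary screen; inactive means inhibition below 50%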
p97 ATPase inh = inhibitors of human p97 ATPase, primary screen, biochemical | 0.42% of 220,000 active | Transitional endoplasmic reticulum ATPase (Homo sapiens), P55072 | AID 1481, 2009 | recombinant p97 ATPase, Kinase-Glo ATP luminescence, 3 h | inhibition, % at 8 µM; in the data active means inhibition above about 15%;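 further: 0% = DMSO vehicle and 100% = wells lacking enzyme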
Target sequence (P55072 whole entry, looked up): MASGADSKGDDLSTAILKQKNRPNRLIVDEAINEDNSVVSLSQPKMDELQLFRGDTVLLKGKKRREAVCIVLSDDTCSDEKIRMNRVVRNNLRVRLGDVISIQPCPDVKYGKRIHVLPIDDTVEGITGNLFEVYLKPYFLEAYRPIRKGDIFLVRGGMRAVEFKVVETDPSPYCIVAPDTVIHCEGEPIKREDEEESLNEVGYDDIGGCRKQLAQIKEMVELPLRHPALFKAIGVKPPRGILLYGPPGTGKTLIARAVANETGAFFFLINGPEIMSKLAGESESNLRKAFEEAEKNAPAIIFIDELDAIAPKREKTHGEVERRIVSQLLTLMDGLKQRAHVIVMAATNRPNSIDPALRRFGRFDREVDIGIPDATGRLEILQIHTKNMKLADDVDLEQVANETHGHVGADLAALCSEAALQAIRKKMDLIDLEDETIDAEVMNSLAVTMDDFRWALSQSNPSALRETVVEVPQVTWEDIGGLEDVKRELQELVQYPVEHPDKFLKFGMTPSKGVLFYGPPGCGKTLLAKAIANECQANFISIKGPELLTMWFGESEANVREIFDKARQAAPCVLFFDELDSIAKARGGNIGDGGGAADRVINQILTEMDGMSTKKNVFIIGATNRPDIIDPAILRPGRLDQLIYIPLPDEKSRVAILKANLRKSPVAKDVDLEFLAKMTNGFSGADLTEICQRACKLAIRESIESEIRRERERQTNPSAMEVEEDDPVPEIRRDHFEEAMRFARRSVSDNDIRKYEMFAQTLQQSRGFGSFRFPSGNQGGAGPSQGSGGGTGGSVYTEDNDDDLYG
Active calls of the source: *; x = not tested or not shown. In the library only some 2.1% were active in any assay of this set; here they are far more common.

SMILES	Runt-SMMHC FRET	Hck-Nef inh	Runt-CBFb FRET	RanGTP-Imp inh	TbHK1 inh	p97 ATPase inh
CCOC(=O)C(NC(=O)CC)(Nc1sc2c(c1C(=O)OC)CCN(C)C2)C(F)(F)F (stereo unspecified)	32	0	8	38*	-13	-6
CCCN1C2CCCC1CC(NC(=S)Nc1ccc(OC)cc1)C2 (stereo unspecified)	71*	21	24	1	-5	1
Cc1cccn2c(=O)c3cc(S(=O)(=O)c4ccc(Br)cc4)c(=N)n(C4CCCCC4)c3nc12	x	x	x	1	x	x
Cc1csc(NC(=O)CSc2[nH]c(=O)ncc2C)n1	x	x	x	1	x	x
Oc1csc(Cc2nc(-c3ccccc3F)cs2)n1	-12	13	5	21*	-3	1
COc1cc2c(cc1OC)CN(CC(O)c1ccccc1)CC2 (stereo unspecified)	x	x	x	27*	x	x
N=c1c(C(=O)NCCc2ccccc2)cc2c(=O)n3ccccc3nc2n1Cc1ccco1	x	x	x	74*	x	x
COc1ccc(NC(=S)N2CCN(c3ccccn3)CC2)cc1OC	-4	2	6	3	-2	4
COc1ccc(NC(=O)NN2CCN(C)CC2)cc1	x	x	x	-1	x	x
O=C(/C=C/c1ccc2c(c1)OCO2)c1ccccn1	-6	12	34	41*	-33	-3
CCc1nnc(NC(=O)C2COc3ccccc3O2)s1 (stereo unspecified)	1	-2	1	6	-2	5
O=c1oc2c(CN3CCN(CCO)CC3)c(O)ccc2cc1-c1ccccn1	80*	-18	11	156*	-23	6
Oc1c(Cl)cc(Cl)cc1/C=N/NC(=S)NC1CC2C=CC1C2 (stereo unspecified)	90*	-88	12	9	-9	1
CC(=Nc1ccc(O)cc1)c1sc2ccccc2c1O	-98	4	-22	2	-1	9
O=C(O)/C=C/C(=O)Nc1ccc(Oc2ncnc3cc(Cl)ccc23)nc1	5	15	7	2	-5	5
CCOCCCNC(=S)N1CCCN(c2nc3c(C)c(C)ccc3cc2C#N)CC1	x	18	x	51*	0	-9
Cc1cc(O)ccc1Nc1nc(-c2cccs2)cs1	19	57*	44	0	-9	6
Cc1cccc(NC(=O)c2cc3c(=O)n4ccccc4nc3s2)c1	x	x	x	-26	x	x
C=CCNC(=O)/C(C#N)=C/c1c(N2CCCCCC2)nc2ccccn2c1=O	x	x	x	4	x	x
COC(=O)c1ccc(C2N=C(c3cccs3)CC(c3ccccc3O)N2)cc1 (stereo unspecified)	17	2	9	0	-13	4
CCOCCCNC(=O)c1c(N)n(-c2ccc3c(c2)OCO3)c2nc3ccccc3nc12	40	27	12	133*	-17	4
CCOc1ccc(C(=O)OCC(=O)N2CC(C)OC(C)C2)cc1OCC (stereo unspecified)	x	x	x	-1	x	x
CC(C)CC(C)N1CCC(n2nccc2NC(=O)CCc2ccccc2)CC1 (stereo unspecified)	x	x	x	4	x	x
CCOc1cc(C2C(C#N)=C(N)OC(C)=C2C(C)=O)c(Br)c(Br)c1OC(C)C (stereo unspecified)	-5	5	-4	-4	-10	-9
CCC(C)(C)n1nnnc1C(c1cc2cccc(C)c2[nH]c1=O)N1CCN(C(=O)c2ccco2)CC1 (stereo unspecified)	-131	0	-18	17*	-13	-1
